Mdm2 MdmX PPI – inhibitors of human Mdm2/MdmX interaction. O15151+Q00987. SaOS-2 split-luciferase Mdm2/MdmX complementation, luminescence. inhibition, % at 8 µM. hit rate 3% among 330,000;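 active = inhibition of at least 50% at 8 µM in the primary screen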
Target sequence (O15151 whole entry, looked up): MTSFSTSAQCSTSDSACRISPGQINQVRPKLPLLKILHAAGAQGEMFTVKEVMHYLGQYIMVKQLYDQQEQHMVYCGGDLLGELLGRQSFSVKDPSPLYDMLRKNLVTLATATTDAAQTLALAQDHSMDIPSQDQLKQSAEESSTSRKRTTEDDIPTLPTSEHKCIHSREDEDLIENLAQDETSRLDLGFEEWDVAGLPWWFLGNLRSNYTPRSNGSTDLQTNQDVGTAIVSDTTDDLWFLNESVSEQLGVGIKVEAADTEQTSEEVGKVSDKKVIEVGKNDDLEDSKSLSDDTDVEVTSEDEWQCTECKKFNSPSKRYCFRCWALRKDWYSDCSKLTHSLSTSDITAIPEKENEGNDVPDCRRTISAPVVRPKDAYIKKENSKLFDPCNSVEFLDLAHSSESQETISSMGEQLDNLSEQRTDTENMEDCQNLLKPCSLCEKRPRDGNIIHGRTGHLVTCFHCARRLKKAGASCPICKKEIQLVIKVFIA
Target sequence (Q00987 whole entry, looked up): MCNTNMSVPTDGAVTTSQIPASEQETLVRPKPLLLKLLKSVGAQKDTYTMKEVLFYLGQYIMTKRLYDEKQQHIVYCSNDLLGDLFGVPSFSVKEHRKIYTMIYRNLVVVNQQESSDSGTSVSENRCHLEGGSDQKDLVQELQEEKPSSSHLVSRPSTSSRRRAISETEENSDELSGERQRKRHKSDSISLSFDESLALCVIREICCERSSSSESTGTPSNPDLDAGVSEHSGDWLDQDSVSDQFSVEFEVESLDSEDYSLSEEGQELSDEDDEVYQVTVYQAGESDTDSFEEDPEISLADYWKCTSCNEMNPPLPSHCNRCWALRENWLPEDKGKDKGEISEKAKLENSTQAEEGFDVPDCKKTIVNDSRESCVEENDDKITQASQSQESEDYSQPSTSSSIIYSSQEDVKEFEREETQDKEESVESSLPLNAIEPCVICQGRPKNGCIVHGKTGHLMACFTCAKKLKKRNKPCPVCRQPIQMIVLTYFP
Beta2AR agonist – agonists of human beta-2 adrenergic receptor inducing internalization | hit rate 0.43% among 340,000 | response, % (concentration not given with the values) | P07550 | Am2.2-beta2AR cells, FAP receptor internalization, flow cytometry;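 active = response above a set limit, near 3 SD of response in nonfluorescent compounds, cut at about 42% in these data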
Dynein cargo inh – dynein cargo transport inhibition. hit rate 0.47% among 220,000. AID 1381. 3617.4 mouse cells, GR-EGFP nuclear translocation imaging; test concentration mostly 20 µM; stimulated with dexamethasone, 1 µM; stronger effect = lower value. z-score, hits read low;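 active = plate z-score of nuclear minus cytoplasmic receptor signal below a set negative limit, without overly bright fluorescence or cell loss, cut at about -3.5 in these data, passing the limit was not always enough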;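 note: z-score of nuclear minus cytoplasmic ring GR-EGFP intensity difference per well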
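medium = tetracycline-free induction medium containing charcoal-stripped FBS | also added = 1.0 µM final dexamethasone stimulus | schedule = 48 h induction, 1 h compound, 30 min dex at 37 °C | technique = fixed, Hoechst-stained cells imaged at 10x for EGFP | measure = GR-EGFP nuclear translocation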
XBP1 UPR activ – adaptive UPR (XBP1) activation. CHO-XBP1 luciferase reporter, IRE1-XBP1 UPR activation, luminescence; percent of tunicamycin response, DMSO as zero. hit rate 0.33% among 330,000. activation, % at 20 µM;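 active = versus positive control, 20 µM dose yields 30% or more activation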
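Material: CHO cell line with stable XBP1 luciferase reporter; schedule: 16-18 h cell attachment at 37 °C, then 6 h compound exposure; signal: glow luminescence from Steady-Glo reagent; medium: serum-containing F12 medium, 10% FBS; benchmarks: tunicamycin 10 µg/mL and vehicle-only wells; read-out: percent activation relative to tunicamycin reference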
CHOP UPR activ – activators of apoptotic arm of unfolded protein response (CHOP); AID 449763; CHO-CHOP luciferase reporter, UPR activation, luminescence; percent of tunicamycin response over DMSO baseline; activation, % at 10 µM; hit rate 0.34% among 330,000;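 active = at 10 µM dose, activation of 40% or more, normalized to positive control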
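System: CHO-CHOP luciferase reporter cell line; amount: 500 cells/well; buffer or medium: F12 medium containing 10% fetal bovine serum; incubation: 6 h compound exposure at 37 °C after overnight seeding; measured by: luciferase luminescence after 10 min with Steady-Glo reagent; evaluation: % reporter activation, DMSO baseline versus tunicamycin full activation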
MDM2 E3 inh – blocks human Mdm2 ubiquitin ligase activity. cell-based MDM2 ubiquitination luciferase reporter, 2 h; 0 = plate control, 100 = twice control, blank-subtracted. signal enhancement, % at 5 µM. hit rate 0.11% among 210,000. AID 1230;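 active = signal enhancement of 30% or more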;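 note: luminescence tracks abundance of the self-degrading MDM2-luciferase fusion protein; higher signal means inhibition of MDM2 E3 ligase activity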
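System: stable MDM2–luciferase fusion reporter cells / Input: 2000 cells seeded into each well / Schedule: 4 h settle plus 2 h compound, 37 °C / Compound: single-point 5 µM / Buffer or medium: cells held in DMEM / Benchmarks: control and blank well means / Evaluation: percent signal gain over controls, blank-subtracted / Measured by: luciferase luminescence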
Mdm2 MdmX conf – confirmation of human Mdm2/MdmX interaction inhibitors. hit rate 55% among 10,000. Mdm2-MdmX binding, luminescent assay. shares compounds with Mdm2 MdmX PPI. inhibition, % at 8 µM. AID 489028; in the data active = inhibition above about 40%
FLuc counter – counter-screen for Mdm2/MdmX inhibitors: full-length luciferase; shares compounds with Mdm2 MdmX PPI; SaOS-2 full-length luciferase counterscreen, luminescence; inhibition, % at 8 µM; hit rate 77% among 6,200; AID 504607;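 active = mean inhibition at 8 µM reaching about 37%, which flags the compound as non-specific, limit read from the data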;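 note: p53-null SaOS-2 cells with luciferase driven by a doxycycline-inducible promoter; compound on cells about two nights before reading with doxycycline added after day one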
Numbers stand for hits. Shown are actives, neighbours in structure and some others; about 3.7% of the full set was active somewhere.

NCC/C=C1/c2ccccc2CSc2ccccc21 was read as Mdm2 MdmX PPI inactive, Beta2AR agonist inactive, Dynein cargo inh inactive, XBP1 UPR activ inactive, CHOP UPR activ inactive and MDM2 E3 inh inactive.
Screening CCOc1cc(CNc2ccc3c(c2)OCCO3)cc(Br)c1OCC(N)=O returned Mdm2 MdmX PPI inactive, Beta2AR agonist inactive, Dynein cargo inh inactive, XBP1 UPR activ inactive, CHOP UPR activ inactive and MDM2 E3 inh inactive.
`COc1ccccc1C(=O)N/C(=C\c1cn(S(=O)(=O)N(C)C)c2ccccc12)C(=O)N1CCOCC1` gave Mdm2 MdmX PPI inactive, Beta2AR agonist inactive, XBP1 UPR activ inactive and CHOP UPR activ inactive.
`CC1=C(C(=O)Nc2cccc(F)c2)C(c2ccsc2)C2=C(CC(C)(C)CC2=O)N1` (stereo unspecified) gave Mdm2 MdmX PPI 54, Beta2AR agonist inactive, Dynein cargo inh inactive, XBP1 UPR activ inactive, CHOP UPR activ inactive, MDM2 E3 inh inactive, Mdm2 MdmX conf 54 and FLuc counter 55.
`Cc1ccc(Cl)cc1N1CCN(C(=O)c2noc(C(C)C)c2[N+](=O)[O-])CC1` gave Mdm2 MdmX PPI 68.4, Beta2AR agonist inactive, XBP1 UPR activ inactive, CHOP UPR activ inactive, Mdm2 MdmX conf 63.8 and FLuc counter 37.3.
Screening Nc1c(-c2ccccc2)c(CSc2nc3ccccc3[nH]2)nn1-c1ccc(Cl)cc1 returned Beta2AR agonist inactive, Dynein cargo inh inactive and MDM2 E3 inh inactive.
For COc1ccc(-c2noc(CCC(=O)Nc3ccc(C)c(C)c3)n2)cc1 the results were Mdm2 MdmX PPI inactive, Beta2AR agonist inactive, Dynein cargo inh inactive, XBP1 UPR activ inactive, CHOP UPR activ inactive and MDM2 E3 inh inactive.
Screening O=C(Cc1ccsc1)NNC(=O)c1ccc(F)cc1 returned Mdm2 MdmX PPI inactive, Beta2AR agonist inactive, XBP1 UPR activ inactive and CHOP UPR activ inactive.
For CCOC(=O)c1[nH]c(C)c(C(=O)OCC(=O)NCc2ccc(OC)c(OC)c2)c1C the results were Mdm2 MdmX PPI inactive, Beta2AR agonist inactive, XBP1 UPR activ inactive and CHOP UPR activ inactive.
Screening CCN(CC)S(=O)(=O)c1cc(NC(=O)C(C)OC(=O)c2[nH]c(C)c(C(C)=O)c2C)ccc1C (stereo unspecified) returned Mdm2 MdmX PPI 51, Beta2AR agonist inactive, Dynein cargo inh inactive, XBP1 UPR activ inactive, CHOP UPR activ inactive, MDM2 E3 inh inactive, Mdm2 MdmX conf 41 and FLuc counter 43.
`COc1cc(-c2nc3cnccn3c2Nc2ccccc2)ccc1O` gave Mdm2 MdmX PPI 57, Beta2AR agonist inactive, Dynein cargo inh inactive, XBP1 UPR activ inactive, CHOP UPR activ inactive, MDM2 E3 inh inactive, Mdm2 MdmX conf inactive and FLuc counter 94.
Screening CCC(=O)Nc1c(C)nn(-c2ccc(C)c(C)c2)c1C returned Mdm2 MdmX PPI inactive, Beta2AR agonist inactive, Dynein cargo inh inactive, XBP1 UPR activ inactive, CHOP UPR activ inactive and MDM2 E3 inh inactive.
Screening CC(NC(=O)c1cc(-c2ccc(Br)cc2)on1)c1ccccc1 (stereo unspecified) returned Mdm2 MdmX PPI 54, Beta2AR agonist inactive, Dynein cargo inh inactive, XBP1 UPR activ inactive, CHOP UPR activ inactive, MDM2 E3 inh inactive and Mdm2 MdmX conf inactive.
Screening Cc1ccc(C(=O)COc2cc(C)nc3nncn23)cc1 returned Mdm2 MdmX PPI inactive, Beta2AR agonist inactive, Dynein cargo inh inactive, XBP1 UPR activ inactive, CHOP UPR activ inactive and MDM2 E3 inh inactive.
Screening Cc1cccc(C(=O)OC2CCOC2=O)c1C (stereo unspecified) returned Mdm2 MdmX PPI inactive, Beta2AR agonist inactive, XBP1 UPR activ inactive and CHOP UPR activ inactive.
For CS(=O)(=O)Cc1ccc(C(=O)N(CCc2ccccc2)Cc2ccccc2)cc1 the results were Mdm2 MdmX PPI inactive, Beta2AR agonist inactive, XBP1 UPR activ inactive and CHOP UPR activ inactive.
`O=C(COC(=O)c1c2c(nc3ccccc13)CCN(Cc1ccccc1)C2)Nc1c(F)cccc1F` gave Mdm2 MdmX PPI 72, Beta2AR agonist inactive, Dynein cargo inh inactive, XBP1 UPR activ inactive, CHOP UPR activ inactive, MDM2 E3 inh inactive, Mdm2 MdmX conf 68 and FLuc counter 76.
For Cc1nn(Cc2ccc(Cl)cc2Cl)c(C)c1NC(=O)c1sc2ccccc2c1Cl the results were Mdm2 MdmX PPI inactive, Beta2AR agonist inactive, Dynein cargo inh inactive, XBP1 UPR activ inactive, CHOP UPR activ inactive and MDM2 E3 inh inactive.
Cc1ccc(OCCCCN2CCCCC2)c(C)c1 was read as Mdm2 MdmX PPI inactive, Beta2AR agonist inactive, XBP1 UPR activ inactive and CHOP UPR activ inactive.
For CCCCn1c(SCC(=O)Nc2nccs2)nc2ccccc2c1=O the results were Mdm2 MdmX PPI 64.8, Beta2AR agonist inactive, Dynein cargo inh inactive, XBP1 UPR activ inactive, CHOP UPR activ inactive, MDM2 E3 inh inactive and Mdm2 MdmX conf inactive.
Screening N#CC1=C(N)C(C#N)(C#N)C(c2cccnc2)C2CC(c3ccccc3)CC=C12 (stereo unspecified) returned Mdm2 MdmX PPI 62.0, Beta2AR agonist inactive, Dynein cargo inh inactive, XBP1 UPR activ inactive, CHOP UPR activ inactive, MDM2 E3 inh inactive, Mdm2 MdmX conf 61.3 and FLuc counter inactive.
`CN(c1ncnc(N)c1[N+](=O)[O-])C1CCCCC1` gave Mdm2 MdmX PPI 80.2, Beta2AR agonist inactive, XBP1 UPR activ inactive, CHOP UPR activ inactive, Mdm2 MdmX conf 81.6 and FLuc counter 51.3.
Cc1cccc(CN2CCN(C(=O)CCl)CC2)c1 was read as Mdm2 MdmX PPI 63.7, Beta2AR agonist inactive, Dynein cargo inh inactive, XBP1 UPR activ inactive, CHOP UPR activ inactive, MDM2 E3 inh inactive and Mdm2 MdmX conf inactive.
Screening Cc1cccc(Nc2nnc(-c3ccc(N4CCOCC4)c([N+](=O)[O-])c3)c3ccccc23)c1 returned Mdm2 MdmX PPI 59.5, Beta2AR agonist inactive, Dynein cargo inh inactive, XBP1 UPR activ inactive, CHOP UPR activ inactive, MDM2 E3 inh inactive, Mdm2 MdmX conf inactive and FLuc counter 84.4.
`COc1ccc(NC(=O)/C(C#N)=C\c2cc(C)n(-c3ccc4c(c3)OCO4)c2C)cc1` gave Mdm2 MdmX PPI 58.4, Beta2AR agonist inactive, Dynein cargo inh inactive, XBP1 UPR activ inactive, CHOP UPR activ inactive, MDM2 E3 inh inactive, Mdm2 MdmX conf 54.9 and FLuc counter 75.2.
Screening C/C(=N\NC(=O)COc1cccc2ccccc12)c1cccs1 returned Mdm2 MdmX PPI inactive, Beta2AR agonist inactive, XBP1 UPR activ inactive and CHOP UPR activ inactive.
For Cc1cccc(C(=O)OCC(=O)NC(C)CCc2ccccc2)c1O (stereo unspecified) the results were Mdm2 MdmX PPI inactive, Beta2AR agonist inactive, XBP1 UPR activ inactive and CHOP UPR activ inactive.
